# FLuc act counter: affects firefly luciferase, flagging false hits in luciferase stimulation screens; P08659; ATPlite luciferase biochemical, luminescence, 10 min; 0 = ATP-free wells, 1 = DMSO control; activation factor at 10 µM; 200,000 tested, under 10 active;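 active = luciferase activation factor, scaled between plate controls, of at least 2 with compound at 10 µM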
# Target sequence (P08659 whole entry, looked up): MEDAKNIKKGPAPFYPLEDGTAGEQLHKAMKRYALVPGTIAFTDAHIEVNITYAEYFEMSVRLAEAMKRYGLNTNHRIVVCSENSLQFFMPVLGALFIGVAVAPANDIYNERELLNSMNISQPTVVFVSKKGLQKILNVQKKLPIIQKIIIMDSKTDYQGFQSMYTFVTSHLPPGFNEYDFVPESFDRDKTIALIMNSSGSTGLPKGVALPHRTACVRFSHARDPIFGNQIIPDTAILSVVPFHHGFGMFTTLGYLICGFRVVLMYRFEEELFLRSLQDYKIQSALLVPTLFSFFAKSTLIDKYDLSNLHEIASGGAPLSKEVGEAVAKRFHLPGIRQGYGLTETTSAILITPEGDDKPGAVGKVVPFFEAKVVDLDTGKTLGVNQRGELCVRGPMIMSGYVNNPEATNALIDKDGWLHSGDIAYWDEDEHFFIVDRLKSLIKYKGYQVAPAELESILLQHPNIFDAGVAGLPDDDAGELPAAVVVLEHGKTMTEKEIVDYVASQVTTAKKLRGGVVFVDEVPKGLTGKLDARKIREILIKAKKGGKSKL
#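 Material: Luciferase/luciferin reagent mix; Doses: test compounds dosed from 2 mM stocks in 100% DMSO; Schedule: 10 min incubation after luciferase reagent addition, room temperature; Measured by: luminescence from luciferase reaction; Read-out: luminescence gain marking luciferase activators.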
# NF-kB expr up: raises NF-kB expression in human neuronal cells; AID 1239; fold change at 12.5 µM; 1.6% of 190,000 active; NF-kB reporter expression; stronger effect = higher value; in the data active = fold change above about 3.3
# Pf gametocyte: kills late stage P. falciparum gametocytes; AID 743093; 0.065% of 150,000 active; inhibition, % at 10.9 µM; P. falciparum stage V gametocytes, ATP luminescence, 24 h;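 active = inhibition above the mean plus 3 SD of compounds within the control limits, set per campaign, cut at about 38% in these data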
# APP 5'UTR act: activates APP 5'UTR luciferase reporter | SH-SY5Y APP 5'UTR luciferase reporter, luminescence; zero percent = DMSO vehicle wells | activation, % at 2 µM | 1% of 190,000 active | AID 1276;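 active = activation above a set limit, based on mean plus 3 SD of controls, cut at about 140% in these data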
# STAT1 act: activators of IFN-gamma induced STAT1 signaling; NIH 3T3 STAT1-luciferase reporter, luminescence; 100% = IFN-gamma alone, no compound; activation (% of control), % at 5.5 µM; 2.6% of 200,000 active; AID 932;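 active = activation above the screen-wide mean activation plus 3 SD, cut at about 130% in these data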
# FLuc inhib CS: inhibits firefly luciferase, flagging false hits in luciferase inhibition screens; AID 1006; 1.5% of 200,000 active; ATPLite firefly luciferase biochemical luminescence, 10 min; P08659; inhibition, % at 10 µM;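 active = inhibition above about 50% when tested at 10 µM, limit read from the data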
# A number is an active result; - = inactive; . = no result given. An excerpt weighted towards active compounds, which were near 3.5% of everything screened.
SMILES,FLuc act counter,NF-kB expr up,Pf gametocyte,APP 5'UTR act,STAT1 act,FLuc inhib CS
O=C(c1ccccc1)n1c(=S)nc2ccccn21,-,.,.,.,.,94
Cc1noc(C)c1COC(=O)c1ccc(-c2nc3ccccc3s2)s1,-,-,-,-,-,-
O=C(Nc1ccc(S(=O)(=O)Nc2ncccn2)cc1)c1cccnc1,-,-,-,-,134,-
O=C(C1=C(O)C(=O)N(c2nccs2)C1c1ccccc1)c1cc2ccccc2o1 (centres undefined),.,.,-,.,.,.
Cc1ccc(OC(=O)c2cccc(S(=O)(=O)N3CCCC3)c2)c(-n2nc3ccccc3n2)c1,-,3.5,-,-,-,-
Cc1cc(C(=O)Nc2cccc3c2O[C@H](CN(C)CC2CC2)[C@@H](C)CN([C@H](C)CO)C3=O)n(C)n1,.,.,-,.,.,.
O=C(COc1ccccc1)NC1=NCCS1,-,-,.,-,-,-
O=C1c2ccccc2CN1CCSC(=S)N1CCOCC1,-,-,-,-,130,-
O=C(Nc1ccncc1)c1cccc(F)c1,-,-,-,-,-,-
Brc1ccc(-c2nnc(SCCC3OCCCO3)o2)cc1,-,-,.,-,-,-
c1ccc(-c2nnc(SCCC3OCCCO3)o2)cc1,-,3.4,.,-,-,-
COc1ccccc1CCC(=O)Nc1ccc(C)cc1Cl,-,-,.,-,-,-
Cc1nc(SCC(=O)c2ccc(F)cc2)c([N+](=O)[O-])[nH]1,-,-,.,-,-,-
CN(C)c1ccc(C=Nc2ccccc2)cc1,-,-,.,-,-,-
CCN(CC)c1ccc2cc(C(N)=O)c(=O)oc2c1,-,-,-,-,133,-
O=CN1CCN(S(=O)(=O)c2ccc(Cl)c(C(=O)O)c2)CC1,-,-,-,-,-,-
Cc1ccccc1-n1c(C)cc(/C=C(\C#N)C(=O)NCC2CCCO2)c1C (centres undefined),-,-,.,-,149,75
CC1(C)CC(=O)c2cnc(N3CCc4ccccc4C3)nc2C1,-,-,-,-,133,-
Cc1csc(=NC(=O)c2ccccc2)n1C,-,3.6,-,-,-,-
Cc1ccc(C(=O)NNC(=O)Cn2nnc3ccccc32)cc1,.,.,-,.,.,.
CCn1c(C)nc2cc(C(=O)N/N=C/c3ccc(O)cc3)ccc21,-,-,.,-,-,-
COCCCN=C1NN=C(c2cc(C)n(Cc3ccco3)c2C)CS1,-,-,-,-,-,70.2
O=[N+]([O-])c1ccccc1N/N=C\c1ccccc1Cl,-,3.67,-,.,-,-
CCCCOc1ccc(C(=O)Nc2ccc(C)cc2[N+](=O)[O-])cc1,-,-,-,-,-,-
COc1ccc(C(=O)NCCC2=CCCCC2)cc1OC,-,-,-,-,-,-
SMILES,FLuc act counter,NF-kB expr up,Pf gametocyte,APP 5'UTR act,STAT1 act,FLuc inhib CS
CC(C)OC(=O)CSc1nnnn1-c1ccc2c(c1)OCCO2,-,-,.,-,129,-
Clc1ccc(-n2nnc(-c3cccnc3Cl)n2)cc1Cl,-,-,-,164,135,-
Nc1nn(-c2cccc(F)n2)cc1-c1ccccc1,-,9.9,-,213,-,64
CC(C)(CO)C(O)C(=O)NCCC#N (centres undefined),-,-,.,-,-,-
O=C(Nc1ncc(Cc2cccc(Cl)c2Cl)s1)C1CCCO1 (centres undefined),-,-,-,-,144,-
O=[N+]([O-])c1ccc(O)c(CSc2nnnn2-c2ccccc2)c1,.,.,-,.,.,.
Cc1cc(=O)[nH]c(NC(=O)Cc2ccccc2)n1,.,.,-,.,.,.
COc1ccc(CN2CCC(N(CCc3ccccc3)Cc3ccccc3)CC2)c(OC)c1,-,-,-,-,-,-
COc1ncccc1-c1nnn(-c2ccccc2)n1,-,4.8,-,158,149,54
Cc1ccc(-c2cnc3cc(C)nn3c2)cc1,-,5.7,-,147,-,91
CCc1ccccc1Nc1nc(N)nc(CSCC(=O)Nc2ccc(C)c(C)c2)n1,-,-,.,-,-,-
O=C1C(Cl)=C(Nc2ccccc2O)C(=O)N1c1ccccc1,-,4.3,.,-,-,-
Fc1ccc(Nc2ccnc(Nc3ccc(F)cc3)n2)cc1,-,-,-,-,137,-
CCCc1cc(C(=O)Nc2ccc(F)cc2F)no1,-,-,.,-,130,-
CCOC(=O)C1(Cc2cccc(OC)c2)CCN(Cc2cccc3c2OCO3)CC1,-,-,-,-,-,-

# Screening results deposited in PubChem by several laboratories.
